# Published values from different studies.
# Protocols differ between the studies behind these lines.
# Organism: Plasmodium falciparum
# Read-out: parasite growth
Structure (SMILES),assay,system,conditions,EC50 [nM]
COCC(C)n1c(SCC(=O)Nc2cc(C(F)(F)F)ccc2Cl)nc2ccccc2c1=O (stereo not drawn),SYBR Green,3D7,,356
Cc1cc(N[C@H]2CCc3ccc(Cl)cc3C2)n2nc(C(C)(F)F)nc2n1,,HB3,"drug-resistant strain, blood stage",0.47
COc1cc2[nH]c(C)c(-c3ccccc3)c(=O)c2cc1Cl,,W2,"drug-resistant strain, blood stage",26.2
Cc1cc(NC2Cc3cc(F)c(F)cc3C2)n2nc(C(C)(F)F)nc2n1,,K1,"drug-resistant strain, blood stage",49
COc1ccc(-n2ccnc2SCC(=O)Nc2cccc(C(F)(F)F)c2)c(OC)c1,SYBR Green,3D7,,88.5
O=S(=O)(c1ccc(-c2ccc3ncnc(Nc4ccc(OCc5ccccc5)c(Cl)c4)c3c2)cc1)N1CCOCC1,SYBR Green,W2,"drug-resistant strain, blood stage",720
N#Cc1c(F)cccc1N1CCN(c2ccc(O)cc2)CC1,SYBR Green,3D7,72 h,> 12500
COc1cc2[nH]c(C)c(-c3ccc(Oc4ccc(OC(F)(F)F)cc4)cc3)c(=O)c2cc1Cl,SYBR Green,TM90,"72 h, drug-resistant strain, blood stage",1
OC(c1cc(C(F)(F)F)nc2c(C(F)(F)F)cccc12)C1CCCCN1 (stereo not drawn),SYBR Green,3D7,,20.3
CCN(CC)CCCC(C)Nc1ccnc2cc(Cl)ccc12 (stereo not drawn),SYBR Green,D6,"72 h, blood stage",9.1
CN1CCN(S(=O)(=O)c2ccc(-c3ccc4ncnc(Nc5ccc(OCc6cccc(F)c6)c(Cl)c5)c4c3)cc2)CC1,SYBR Green,W2,"drug-resistant strain, blood stage",44
Cc1c2oc3c(C)ccc(C(=O)N[C@@H]4C(=O)N[C@H](C(C)C)C(=O)N5CCC[C@H]5C(=O)N(C)CC(=O)N(C)[C@@H](C(C)C)C(=O)O[C@@H]4C)c3nc-2c(C(=O)N[C@@H]2C(=O)N[C@H](C(C)C)C(=O)N3CCC[C@H]3C(=O)N(C)CC(=O)N(C)[C@@H](C(C)C)C(=O)O[C@@H]2C)c(N)c1=O,SYBR Green,3D7,blood stage,1000
